# Experimental data reported in ChEMBL document CHEMBL1926589, “2-Anilinonicotinyl linked 2-aminobenzothiazoles and [1,2,4]triazolo[1,5-b] [1,2,4]benzothiadiazine conjugates as potential mitochondrial apoptotic inducers” (Bioorg Med Chem, 2011).
# Active and inactive are the calls of the source. No cut-off for these calls is given here.
# System: IMR-32
# Experiment: Growth inhibition of human IMR32 cells at 10 uM by sulforhodamine B assay
# Type: functional
# Details: read-out: GI
# Summary of the method: (§1)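 Single-dose 10 µM screen by sulforhodamine B assay, reported as percent inhibition of cell proliferation. Cells grown in medium with 10% heat-inactivated FBS at 37 °C, 5% CO2, and treated at about 70% confluence or in log phase. Compounds dissolved in DMSO; controls received vehicle (<0.5% v/v).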
row,Compound,inhibition of growth at 10 µM [%]
1,O=C(Nc1nc2ccc([N+](=O)[O-])cc2s1)c1cccnc1Nc1ccccc1,45

# System: SK-N-SH
# Experiment: Growth inhibition of human SK-N-SH cells at 10 uM by sulforhodamine B assay
# Type: functional
# Details: read-out: GI
# Summary of the method: as §1
row,Compound,inhibition of growth at 10 µM [%]
1,O=C(Nc1nc2ccc([N+](=O)[O-])cc2s1)c1cccnc1Nc1ccccc1,48

# System: SiHa
# Experiment: Growth inhibition of human SiHa cells at 10 uM by sulforhodamine B assay
# Type: functional
# Details: read-out: GI
# Summary of the method: as §1
row,Compound,inhibition of growth at 10 µM [%]
1,O=C(Nc1nc2ccc([N+](=O)[O-])cc2s1)c1cccnc1Nc1ccccc1,53

# System: SW-620
# Experiment: Growth inhibition of human SW620 cells at 10 uM by sulforhodamine B assay
# Type: functional
# Details: read-out: GI
# Summary of the method: as §1
row,Compound,inhibition of growth at 10 µM [%]
1,O=C(Nc1nc2ccc([N+](=O)[O-])cc2s1)c1cccnc1Nc1ccccc1,65

# System: HCT-15
# Experiment: Growth inhibition of human HCT15 cells at 10 uM by sulforhodamine B assay
# Type: functional
# Details: read-out: GI
# Summary of the method: as §1
row,Compound,inhibition of growth at 10 µM [%]
1,O=C(Nc1nc2ccc([N+](=O)[O-])cc2s1)c1cccnc1Nc1ccccc1,66

# System: not listed separately
# Experiment: Growth inhibition of human 502713 cells at 10 uM by sulforhodamine B assay
# Type: functional
# Details: read-out: GI
# Summary of the method: as §1
row,Compound,inhibition of growth at 10 µM [%]
1,O=C(Nc1nc2ccc([N+](=O)[O-])cc2s1)c1cccnc1Nc1ccccc1,63

# System: DU-145
# Experiment: Growth inhibition of human DU145 cells at 10 uM by sulforhodamine B assay
# Type: functional
# Details: read-out: GI
# Summary of the method: as §1
row,Compound,inhibition of growth at 10 µM [%]
1,O=C(Nc1nc2ccc([N+](=O)[O-])cc2s1)c1cccnc1Nc1ccccc1,52

# System: A549
# Experiment: Growth inhibition of human A549 cells at 10 uM by sulforhodamine B assay
# Type: functional
# Details: read-out: GI
# Summary of the method: as §1
row,Compound,inhibition of growth at 10 µM [%]
1,O=C(Nc1nc2ccc([N+](=O)[O-])cc2s1)c1cccnc1Nc1ccccc1,31

# System: HEp-2
# Experiment: Growth inhibition of human Hep2 cells at 10 uM by sulforhodamine B assay
# Type: functional
# Details: read-out: GI
# Summary of the method: as §1
row,Compound,inhibition of growth at 10 µM [%]
1,O=C(Nc1nc2ccc([N+](=O)[O-])cc2s1)c1cccnc1Nc1ccccc1,26

# System: OVCAR-5
# Experiment: Growth inhibition of human OVCAR5 cells at 10 uM by sulforhodamine B assay
# Type: functional
# Details: read-out: GI
# Summary of the method: as §1
row,Compound,inhibition of growth at 10 µM [%]
1,O=C(Nc1nc2ccc([N+](=O)[O-])cc2s1)c1cccnc1Nc1ccccc1,50

# System: HL-60
# Experiment: Growth inhibition of human HL60 cells after 48 hrs by MTT assay
# Type: functional, cell-based
# Details: HL-60, 48 h
row,Compound,IC50 [nM]
1,O=C(Nc1nc2ccc([N+](=O)[O-])cc2s1)c1cccnc1Nc1ccccc1,580

# System: SiHa
# Experiment: Growth inhibition of human SiHa cells after 48 hrs by MTT assay
# Type: functional, cell-based
# Details: not given
row,Compound,IC50 [µM]
1,O=C(Nc1nc2ccc([N+](=O)[O-])cc2s1)c1cccnc1Nc1ccccc1,28

# System: CV-1
# Experiment: Growth inhibition of african green monkey CV1 cells after 48 hrs by MTT assay
# Type: cell-based
# Details: Chlorocebus aethiops, CV-1, 48 h
row,Compound,IC50 [µM]
1,O=C(Nc1nc2ccc([N+](=O)[O-])cc2s1)c1cccnc1Nc1ccccc1,70

# System: not listed separately
# Experiment: Therapeutic ratio of IC50 for african green monkey CV1 cells to IC50 for human HL60 cells
# Type: ADME, cell-based, HL-60
# Details: CV1 cells and HL60 cells, read-out: Ratio IC50
row,Compound,selectivity ratio
1,O=C(Nc1nc2ccc([N+](=O)[O-])cc2s1)c1cccnc1Nc1ccccc1,120

# System: HL-60
# Experiment: Induction of apoptosis in human HL60 cells assessed as early apoptotic cells at 1 uM after 24 hrs using Annexin V-FITC and propidium iodide staining by flow cytometry relative to control
# Type: functional
# Details: not given
# Summary of the method: (§2)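 HL-60 cells (1 x 10^5 per 1.5 mL) treated 24 h, washed twice in PBS and stained in binding buffer with annexin V-FITC and PI. Flow cytometry with FITC in FL-1 (530 nm) and PI in FL-2 (585 nm), using quadrant statistics: lower right taken as apoptotic, upper right as post-apoptotic necrotic. Representative of three independent experiments.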
row,Compound,Activity [%]
1,O=C(Nc1nc2ccc([N+](=O)[O-])cc2s1)c1cccnc1Nc1ccccc1,13

# System: HL-60
# Experiment: Induction of apoptosis in human HL60 cells assessed as non-viable necrotic cells at 1 uM after 24 hrs using Annexin V-FITC and propidium iodide staining by flow cytometry relative to control
# Type: functional
# Details: not given
# Summary of the method: as §2
row,Compound,Activity [%]
1,O=C(Nc1nc2ccc([N+](=O)[O-])cc2s1)c1cccnc1Nc1ccccc1,42

# System: HL-60
# Experiment: Induction of apoptosis in human HL60 cells assessed as late apoptotic cells at 1 uM after 24 hrs using Annexin V-FITC and propidium iodide staining by flow cytometry relative to control
# Type: functional
# Details: not given
# Summary of the method: as §2
row,Compound,Activity [%]
1,O=C(Nc1nc2ccc([N+](=O)[O-])cc2s1)c1cccnc1Nc1ccccc1,7

# System: HL-60
# Experiment: Induction of apoptosis in human HL60 cells assessed as caspase3 activation using DEVD-AFC as substrate at 1 uM after 24 hrs by fluorimetry relative to control
# Type: functional
# Details: not given
# Summary of the method: (§3)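 HL-60 cells (2 x 10^6) treated 24 h, washed and lysed. Caspase-3, -8 and -9 activities in lysates measured fluorometrically with a commercial caspase fluorescent assay kit. Two independent experiments, each in duplicate.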
row,Compound,Activity
1,O=C(Nc1nc2ccc([N+](=O)[O-])cc2s1)c1cccnc1Nc1ccccc1,inactive

# System: HL-60
# Experiment: Induction of apoptosis in human HL60 cells assessed as caspase8 activation using IETD-AFC as substrate at 1 uM after 24 hrs by fluorimetry relative to control
# Type: functional
# Details: not given
# Summary of the method: as §3
row,Compound,Activity
1,O=C(Nc1nc2ccc([N+](=O)[O-])cc2s1)c1cccnc1Nc1ccccc1,inactive

# System: HL-60
# Experiment: Induction of apoptosis in human HL60 cells assessed as caspase9 activation using LEHD-AMC as substrate at 1 uM after 24 hrs by fluorimetry relative to control
# Type: functional
# Details: not given
# Summary of the method: as §3
row,Compound,Activity
1,O=C(Nc1nc2ccc([N+](=O)[O-])cc2s1)c1cccnc1Nc1ccccc1,inactive

# System: HL-60
# Experiment: Induction of apoptosis in human HL60 cells assessed as DNA ladder formation at 1 uM after 24 hrs by agarose gel electrophoresis
# Type: functional, cell-based
# Details: not given
# Summary of the method: (§4)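 Cells treated 24 h, then 2 x 10^6 cells lysed (Triton X-100 buffer, pH 8.0) with RNase at 37 °C for 90 min and proteinase-K at 50 °C for 1 h. DNA phenol/chloroform-extracted and ethanol-precipitated, then run on 1.8% agarose at 50 V for 1.5 h in TAE. Ladders viewed under UV.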
row,Compound,Activity
1,O=C(Nc1nc2ccc([N+](=O)[O-])cc2s1)c1cccnc1Nc1ccccc1,Active

# System: HL-60
# Experiment: Induction of apoptosis in human HL60 cells assessed as DNA ladder formation at 10 uM after 24 hrs by agarose gel electrophoresis
# Type: functional, cell-based
# Details: not given
# Summary of the method: as §4
row,Compound,Activity
1,O=C(Nc1nc2ccc([N+](=O)[O-])cc2s1)c1cccnc1Nc1ccccc1,Active

# System: SiHa
# Experiment: Induction of apoptosis in human SiHa cells assessed as DNA ladder formation at 10 uM after 24 hrs by agarose gel electrophoresis
# Type: functional, cell-based
# Details: not given
# Summary of the method: as §4
row,Compound,Activity
1,O=C(Nc1nc2ccc([N+](=O)[O-])cc2s1)c1cccnc1Nc1ccccc1,inactive

# System: HeLa
# Experiment: Induction of apoptosis in human HeLa cells assessed as DNA ladder formation at 10 uM after 24 hrs by agarose gel electrophoresis
# Type: functional, cell-based
# Details: not given
# Summary of the method: as §4
row,Compound,Activity
1,O=C(Nc1nc2ccc([N+](=O)[O-])cc2s1)c1cccnc1Nc1ccccc1,inactive

# System: HL-60
# Experiment: Cell cycle arrest in human HL60 cells assessed as accumulation at sub-G0 phase measuring DNA damage at 1 uM after 24 hrs using propidium iodide staining by flow cytometry (reference value: 1%)
# Type: functional
# Details: not given
# Summary of the method: (§5)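 HL-60 cells (1 x 10^5 per 1.5 mL) treated 24 h, then fixed in 70% cold ethanol at −20 °C overnight. RNase digestion (400 µg/ml) at 37 °C for 45 min, then propidium iodide (10 µg/ml) for 30 min. Flow cytometry on 10,000 events, FL2-A vs FL2-W, with doublet discrimination. Sub-G0 (hypodiploid) peak taken as apoptotic cells. Mean ± SD of three independent experiments.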
row,Compound,Activity [%]
1,O=C(Nc1nc2ccc([N+](=O)[O-])cc2s1)c1cccnc1Nc1ccccc1,24

# System: HL-60
# Experiment: Cell cycle arrest in human HL60 cells assessed as accumulation at G1 phase at 1 uM after 24 hrs using propidium iodide staining by flow cytometry
# Type: functional, cell-based
# Details: not given
# Summary of the method: as §5
row,Compound,Activity
1,O=C(Nc1nc2ccc([N+](=O)[O-])cc2s1)c1cccnc1Nc1ccccc1,inactive

# System: HL-60
# Experiment: Cell cycle arrest in human HL60 cells assessed as accumulation at S phase at 1 uM after 24 hrs using propidium iodide staining by flow cytometry
# Type: functional, cell-based
# Details: not given
# Summary of the method: as §5
row,Compound,Activity
1,O=C(Nc1nc2ccc([N+](=O)[O-])cc2s1)c1cccnc1Nc1ccccc1,inactive

# System: HL-60
# Experiment: Cell cycle arrest in human HL60 cells assessed as accumulation at G2/M phase at 1 uM after 24 hrs using propidium iodide staining by flow cytometry
# Type: functional, cell-based
# Details: not given
# Summary of the method: as §5
row,Compound,Activity
1,O=C(Nc1nc2ccc([N+](=O)[O-])cc2s1)c1cccnc1Nc1ccccc1,inactive

# System: HL-60
# Experiment: Induction of apoptosis in human HL60 cells assessed as increase of reactive oxygen species level at 1 uM after 24 hrs using DCFH-DA fluorescent dye based flow cytometric analysis relative to control
# Type: functional
# Details: not given
# Summary of the method: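 HL-60 cells (1 x 10^5 per 1.5 mL) treated 24 h, then loaded with 10 µM H2DCFDA for 30 min at 37 °C. Washed twice in PBS and read in FL-1 (530 nm). Percentage of DCF-positive cells determined; mean ± SD of three experiments.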
row,Compound,Activity [%]
1,O=C(Nc1nc2ccc([N+](=O)[O-])cc2s1)c1cccnc1Nc1ccccc1,31

# System: HL-60
# Experiment: Induction of NO production in human HL60 cells at 1 uM after 24 hrs using DAF-2DA fluorescent dye based flow cytometric analysis
# Type: functional, cell-based
# Details: not given
# Summary of the method: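 HL-60 cells (1 x 10^5 per 1.5 mL) preloaded 30 min with 10 µM DAF-2-DA before treatment. After 24 h exposure, cells were washed and read by flow cytometry in FL-1 as NO-positive population. Mean ± SD of three independent experiments.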
row,Compound,Activity
1,O=C(Nc1nc2ccc([N+](=O)[O-])cc2s1)c1cccnc1Nc1ccccc1,inactive

# System: HL-60
# Experiment: Induction of apoptosis in human HL60 cells assessed as decrease in mitochondrial membrane potential at 1 uM after 24 hrs using rhodamine 123 staining by flow cytometry
# Type: functional
# Details: not given
# Summary of the method: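 HL-60 cells (1 x 10^5 per 1.5 mL) treated 24 h, then stained with rhodamine-123 (5 µg/mL final) for 1 h. Washed, and propidium iodide (5 µg/mL) added just before reading. FL-1 fluorescence from 10,000 events; percentage of low Rh-123 cells taken as loss of membrane potential. Mean ± SD, n=3.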
row,Compound,Activity
1,O=C(Nc1nc2ccc([N+](=O)[O-])cc2s1)c1cccnc1Nc1ccccc1,Active

# System: HL-60
# Experiment: Inhibition of NF-kappaB expression in human HL60 cells at 1 uM after 24 hrs by Western blotting
# Type: functional, cell-based
# Details: not given
# Summary of the method: (§6)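 HL-60 cells treated 24 h and lysed in RIPA buffer on ice; protein measured by Bradford against a BSA standard. 50 µg resolved by SDS-PAGE and transferred to PVDF, blocked in 5% milk/TBST, then primary antibodies 1:1000 for 2 h and HRP secondary 1:1000 for 1 h. ECL detection with β-actin as loading control; bands quantified by densitometry.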
row,Compound,inhibition
1,O=C(Nc1nc2ccc([N+](=O)[O-])cc2s1)c1cccnc1Nc1ccccc1,inactive

# System: HL-60
# Experiment: Induction of apoptosis in human HL60 cells assessed as PARP cleavage at 1 uM after 24 hrs by Western blotting
# Type: functional, cell-based
# Details: not given
# Summary of the method: as §6
row,Compound,Activity
1,O=C(Nc1nc2ccc([N+](=O)[O-])cc2s1)c1cccnc1Nc1ccccc1,Active

# System: HL-60
# Experiment: Inhibition of Bcl-2 expression in human HL60 cells at 1 uM after 24 hrs by Western blotting
# Type: functional, cell-based
# Details: not given
# Summary of the method: as §6
row,Compound,inhibition
1,O=C(Nc1nc2ccc([N+](=O)[O-])cc2s1)c1cccnc1Nc1ccccc1,inactive
